Consider 18 molecules from ChEMBL document CHEMBL4400550, “Designing Dual Inhibitors of Anaplastic Lymphoma Kinase (ALK) and Bromodomain-4 (BRD4) by Tuning Kinase Selectivity” (J Med Chem, 2019).

In brackets after ≈: the same amount, converted by molar mass. Activity calls are given as the source filed them. No cut-off for these calls is given here.

Data set [1] concerns the target T1, ALK tyrosine kinase receptor (Homo sapiens, UniProt Q9UM73, F1174L). Put plainly: Displacement of kinase tracer 236 from human N-terminal GST-tagged ALK F1174L mutant (1058 to 1620 residues) after 60 mins by LanthaScreen Eu--kinase binding assay. The procedure, abridged:
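LanthaScreen Eu binding assay. Mix 5 nM ALK F1174L, 30 nM Kinase Tracer 236 and 2 nM Eu-anti-GST antibody in 50 mM HEPES pH 7.5, 10 mM MgCl2, 1 mM EGTA, 0.01% Brij-35, 1 mM DTT. Compound runs 0.5 nM–100 μM in 1% DMSO. Incubate 60 min at room temperature. Read the 665 nm acceptor/donor emission ratio; fit log(inhibitor) vs ratio with a variable-slope equation.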
A general note: TR-FRET usually uses a lanthanide donor and a delayed reading to cut background.

The target of data set [2] is T2, Bromodomain-containing protein 4 (Homo sapiens, UniProt O60885).
Data set [3] addresses T3, Serine/threonine-protein kinase PLK1 (Homo sapiens, UniProt P53350). Description: Inhibition of PLK1 (unknown origin) using Ser/Thr 16 as substrate after 60 mins by Z-LYTE activity assay.
For data set [4], the target named is T2, Bromodomain-containing protein 4. Description: Binding affinity to BRD4 (unknown origin) by isothermal calorimetry. Background: In ITC the heat of successive injections is recorded.
For data set [5], the target named is T4, ALK tyrosine kinase receptor (Homo sapiens, UniProt Q9UM73). Put plainly: Inhibition of full-length C-terminal NanoLuc-tagged ALK (unknown origin) expressed in human HEK293 cells after 2 hrs by NanoBRET target engagement assay. The class given is cell-based.
Target sequence in this assay (Q9UM73 whole entry): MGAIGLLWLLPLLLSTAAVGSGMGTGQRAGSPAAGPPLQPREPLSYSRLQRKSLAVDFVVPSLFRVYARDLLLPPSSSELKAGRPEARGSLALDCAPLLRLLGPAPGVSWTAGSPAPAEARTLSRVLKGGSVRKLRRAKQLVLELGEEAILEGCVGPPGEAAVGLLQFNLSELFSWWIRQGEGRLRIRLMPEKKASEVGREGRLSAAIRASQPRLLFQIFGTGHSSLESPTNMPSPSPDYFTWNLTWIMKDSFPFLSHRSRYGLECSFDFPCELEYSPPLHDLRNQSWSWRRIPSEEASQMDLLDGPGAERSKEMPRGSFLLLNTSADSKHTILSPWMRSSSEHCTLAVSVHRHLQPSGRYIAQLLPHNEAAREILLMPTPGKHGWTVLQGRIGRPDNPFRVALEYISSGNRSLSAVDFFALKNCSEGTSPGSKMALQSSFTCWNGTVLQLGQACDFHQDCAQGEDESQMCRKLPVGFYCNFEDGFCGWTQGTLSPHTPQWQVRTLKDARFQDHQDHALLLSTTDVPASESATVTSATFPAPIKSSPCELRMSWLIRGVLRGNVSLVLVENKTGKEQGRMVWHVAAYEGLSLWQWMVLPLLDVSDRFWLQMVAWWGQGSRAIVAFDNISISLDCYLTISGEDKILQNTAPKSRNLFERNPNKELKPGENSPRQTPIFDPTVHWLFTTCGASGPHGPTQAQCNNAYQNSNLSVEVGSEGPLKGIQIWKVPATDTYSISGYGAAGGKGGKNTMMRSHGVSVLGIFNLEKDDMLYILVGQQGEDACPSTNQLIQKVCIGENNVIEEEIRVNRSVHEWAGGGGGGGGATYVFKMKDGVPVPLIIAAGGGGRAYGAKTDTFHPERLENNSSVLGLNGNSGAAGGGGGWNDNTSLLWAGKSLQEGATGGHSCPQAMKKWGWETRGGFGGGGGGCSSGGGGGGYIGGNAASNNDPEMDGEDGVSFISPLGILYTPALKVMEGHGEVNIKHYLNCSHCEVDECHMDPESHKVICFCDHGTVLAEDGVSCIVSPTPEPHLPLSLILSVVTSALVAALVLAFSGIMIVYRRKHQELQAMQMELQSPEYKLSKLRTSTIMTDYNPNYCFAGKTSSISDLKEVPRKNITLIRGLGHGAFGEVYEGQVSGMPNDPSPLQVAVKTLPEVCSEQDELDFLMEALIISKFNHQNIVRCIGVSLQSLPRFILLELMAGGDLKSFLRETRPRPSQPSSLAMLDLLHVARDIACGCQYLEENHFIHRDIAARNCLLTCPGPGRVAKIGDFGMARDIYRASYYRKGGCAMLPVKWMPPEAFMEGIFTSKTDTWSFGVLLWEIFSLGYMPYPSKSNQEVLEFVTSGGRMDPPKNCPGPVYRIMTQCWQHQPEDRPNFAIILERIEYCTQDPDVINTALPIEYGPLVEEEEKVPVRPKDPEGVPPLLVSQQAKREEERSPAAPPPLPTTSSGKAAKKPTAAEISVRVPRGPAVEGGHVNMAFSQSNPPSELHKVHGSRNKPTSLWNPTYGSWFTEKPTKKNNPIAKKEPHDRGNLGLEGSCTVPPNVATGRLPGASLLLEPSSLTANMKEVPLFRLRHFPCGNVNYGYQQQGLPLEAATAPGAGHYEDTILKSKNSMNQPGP
The target of data set [6] is T2, Bromodomain-containing protein 4. Description: Inhibition of full-length C-terminal NanoLuc-tagged BRD4 BD1 (unknown origin) expressed in human HEK293 cells after 2 hrs by NanoBRET target engagement assay. The data set is classed as cell-based. On the technique in general: In BRET a luciferase serves as donor, and the signal depends on an acceptor being close.
For data set [7], the target named is T3, Serine/threonine-protein kinase PLK1. Description: Inhibition of PLK1 (unknown origin) at 10 nM using Ser/Thr 16 as substrate after 60 mins by Z-LYTE activity assay. The procedure, abridged: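 PLK-1 Z'-LYTE activity assay run externally through the SelectScreen kinase profiling service. Percentage inhibition is measured at 10 nM compound.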
Data set [8] shares this target. Description: Binding affinity to human PLK1 (33 to 325 residues) expressed in mammalian expression system assessed as unbound protein level at 1 uM by kinome scan-based assay. In a few lines:
(§1)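 Single-point KINOMEscan (scanEDGE) competition binding at 1 μM compound. Read-out is %Ctrl, with DMSO set as 100%Ctrl; lower values mean stronger binding.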

The nature of data set [9]: Lipophilicity, log D of the compound at pH 7.4. The data set is classed as physicochemical. To be noted: buffer.
Data set [10] can be described thus: Partition coefficient, log P of the compound. The data set is classed as physicochemical. The note with it: octanol/water.
The next data set deals with HeLa. Put plainly: Induction of cell cycle arrest in human HeLa cells at 4 to 10 uM after 24 hrs by propidium iodide-staining based flow cytometry. The class given is functional.
In data set [11] the target is T5, Insulin receptor (Homo sapiens, UniProt P06213). Description: Binding affinity to human INSR (997 to 1318 residues) expressed in mammalian expression system by kinome scan-based assay.
Data set [12] is filed under the species Homo sapiens. Description: Selectivity ratio of IC50 for PLK1 (unknown origin) to IC50 for human N-terminal GST-tagged ALK F1174L mutant (1058 to 1620 residues).
Data set [13] addresses T4, ALK tyrosine kinase receptor. Description: Binding affinity to wild type human ALK (1088 to 1409 residues) expressed in mammalian expression system assessed as unbound protein level at 1 uM by kinome scan-based assay. The procedure, abridged: as §1
Target sequence in this assay (Q9UM73 19-1620 limits assumed): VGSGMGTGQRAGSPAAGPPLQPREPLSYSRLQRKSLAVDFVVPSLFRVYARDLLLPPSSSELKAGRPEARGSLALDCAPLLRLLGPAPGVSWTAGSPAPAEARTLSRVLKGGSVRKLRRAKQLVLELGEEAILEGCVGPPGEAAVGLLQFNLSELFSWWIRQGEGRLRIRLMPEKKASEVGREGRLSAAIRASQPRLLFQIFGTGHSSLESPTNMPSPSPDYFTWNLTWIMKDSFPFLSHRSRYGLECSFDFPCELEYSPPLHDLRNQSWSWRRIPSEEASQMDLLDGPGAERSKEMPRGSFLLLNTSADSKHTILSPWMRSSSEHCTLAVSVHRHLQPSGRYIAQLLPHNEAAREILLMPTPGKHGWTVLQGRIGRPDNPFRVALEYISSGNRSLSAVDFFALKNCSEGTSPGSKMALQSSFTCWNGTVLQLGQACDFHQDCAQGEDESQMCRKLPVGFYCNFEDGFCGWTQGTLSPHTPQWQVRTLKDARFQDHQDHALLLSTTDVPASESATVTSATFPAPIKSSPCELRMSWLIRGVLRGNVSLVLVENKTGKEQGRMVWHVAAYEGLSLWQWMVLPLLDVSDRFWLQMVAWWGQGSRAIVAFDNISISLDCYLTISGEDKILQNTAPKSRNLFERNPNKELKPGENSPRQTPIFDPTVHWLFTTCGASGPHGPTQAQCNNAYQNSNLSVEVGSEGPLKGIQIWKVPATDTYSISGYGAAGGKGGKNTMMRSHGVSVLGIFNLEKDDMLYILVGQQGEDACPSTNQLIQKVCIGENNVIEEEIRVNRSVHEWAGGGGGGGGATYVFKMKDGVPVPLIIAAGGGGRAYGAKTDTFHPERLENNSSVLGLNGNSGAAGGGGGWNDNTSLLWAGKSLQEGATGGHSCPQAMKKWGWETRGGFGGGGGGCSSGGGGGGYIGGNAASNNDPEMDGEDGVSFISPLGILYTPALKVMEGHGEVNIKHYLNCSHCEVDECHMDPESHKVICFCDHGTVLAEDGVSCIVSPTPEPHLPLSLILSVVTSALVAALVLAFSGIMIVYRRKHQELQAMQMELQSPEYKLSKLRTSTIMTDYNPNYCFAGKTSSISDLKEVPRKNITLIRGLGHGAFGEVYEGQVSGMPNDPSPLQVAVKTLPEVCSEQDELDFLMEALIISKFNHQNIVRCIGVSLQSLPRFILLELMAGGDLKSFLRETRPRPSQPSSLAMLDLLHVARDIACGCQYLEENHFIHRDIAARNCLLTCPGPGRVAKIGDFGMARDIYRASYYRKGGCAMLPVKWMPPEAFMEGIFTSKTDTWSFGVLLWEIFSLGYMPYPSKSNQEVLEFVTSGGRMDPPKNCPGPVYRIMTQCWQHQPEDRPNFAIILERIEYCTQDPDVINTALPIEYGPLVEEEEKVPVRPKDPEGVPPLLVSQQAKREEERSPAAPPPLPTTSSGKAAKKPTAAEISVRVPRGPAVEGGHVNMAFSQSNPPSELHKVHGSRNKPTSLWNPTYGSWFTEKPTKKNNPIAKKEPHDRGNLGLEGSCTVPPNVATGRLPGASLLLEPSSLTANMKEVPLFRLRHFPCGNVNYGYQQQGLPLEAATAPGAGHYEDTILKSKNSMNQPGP
The nature of data set [14]: Permeability of the compound at pH 7.4 by PAMPA. The class given is ADME. To be noted: read-out: permeability.
For data set [15], the target named is T6, Serine/threonine-protein kinase PLK3 (Homo sapiens, UniProt Q9H4B4). Description: Binding affinity to human PLK3 (42 to 334 residues) expressed in mammalian expression system assessed as unbound protein level at 1 uM by kinome scan-based assay. The procedure, abridged: as §1
Target sequence in this assay (Q9H4B4 whole entry, looked up, the tested form may be a part): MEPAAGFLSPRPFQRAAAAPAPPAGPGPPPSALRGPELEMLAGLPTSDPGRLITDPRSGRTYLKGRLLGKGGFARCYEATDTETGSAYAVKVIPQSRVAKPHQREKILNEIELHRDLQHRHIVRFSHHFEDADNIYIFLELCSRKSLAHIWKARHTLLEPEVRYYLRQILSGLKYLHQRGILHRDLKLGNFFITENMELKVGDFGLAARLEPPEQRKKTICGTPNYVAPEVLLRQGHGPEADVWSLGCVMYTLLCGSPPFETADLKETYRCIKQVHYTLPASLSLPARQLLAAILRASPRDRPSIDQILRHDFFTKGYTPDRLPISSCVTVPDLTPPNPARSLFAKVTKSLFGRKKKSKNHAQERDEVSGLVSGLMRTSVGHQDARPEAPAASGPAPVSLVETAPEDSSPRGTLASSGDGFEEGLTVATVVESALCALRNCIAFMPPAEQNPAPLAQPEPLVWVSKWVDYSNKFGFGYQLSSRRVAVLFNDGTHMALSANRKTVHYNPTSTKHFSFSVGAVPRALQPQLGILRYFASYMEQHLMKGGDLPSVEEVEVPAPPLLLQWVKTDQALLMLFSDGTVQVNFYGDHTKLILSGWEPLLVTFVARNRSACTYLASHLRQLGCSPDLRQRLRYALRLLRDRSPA
The target in data set [16] is T1, ALK tyrosine kinase receptor. Put plainly: Inhibition of ALK F1174L mutant auto-phosphorylation in human Kelly cells after 3 hrs by MSD assay. The data set is classed as cell-based.
The target in data set [17] is T6, Serine/threonine-protein kinase PLK3. Put plainly: Binding affinity to human PLK3 (42 to 334 residues) expressed in mammalian expression system by kinome scan-based assay.
Target sequence in this assay (Q9H4B4 whole entry, the tested form may be a part): as the sequence (Q9H4B4 whole entry, looked up, the tested form may be a part) above
The target in data set [18] is T3, Serine/threonine-protein kinase PLK1. Put plainly: Binding affinity to human PLK1 (33 to 325 residues) expressed in mammalian expression system by kinome scan-based assay.
The target in data set [19] is T5, Insulin receptor. Description: Binding affinity to human INSR (997 to 1318 residues) expressed in mammalian expression system assessed as unbound protein level at 1 uM by kinome scan-based assay. The procedure, abridged: as §1
In data set [20] the target is T4, ALK tyrosine kinase receptor. Description: Binding affinity to wild type human ALK (1088 to 1409 residues) expressed in mammalian expression system by kinome scan-based assay.
Target sequence in this assay (Q9UM73 whole entry): as the sequence (Q9UM73 whole entry) above
Data set [21] can be described thus: Solubility of the compound in phosphate buffer at pH 7.4 b HPLC analysis. The data set is classed as physicochemical. The procedure, abridged:
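Solubility measured by in-house HPLC method from phosphate buffer at pH 7.4.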

For data set [22], the species on record is Homo sapiens. Description: Selectivity ratio of IC50 for PLK1 in human HeLa cells to IC50 for human N-terminal GST-tagged ALK F1174L mutant (1058 to 1620 residues). The class given is cell-based.
For data set [23], the target named is T1, ALK tyrosine kinase receptor. Description: Binding affinity to human ALK F1174L mutant (1088 to 1409 residues) expressed in mammalian expression system by kinome scan-based assay.

T3 sequence (P53350 whole entry): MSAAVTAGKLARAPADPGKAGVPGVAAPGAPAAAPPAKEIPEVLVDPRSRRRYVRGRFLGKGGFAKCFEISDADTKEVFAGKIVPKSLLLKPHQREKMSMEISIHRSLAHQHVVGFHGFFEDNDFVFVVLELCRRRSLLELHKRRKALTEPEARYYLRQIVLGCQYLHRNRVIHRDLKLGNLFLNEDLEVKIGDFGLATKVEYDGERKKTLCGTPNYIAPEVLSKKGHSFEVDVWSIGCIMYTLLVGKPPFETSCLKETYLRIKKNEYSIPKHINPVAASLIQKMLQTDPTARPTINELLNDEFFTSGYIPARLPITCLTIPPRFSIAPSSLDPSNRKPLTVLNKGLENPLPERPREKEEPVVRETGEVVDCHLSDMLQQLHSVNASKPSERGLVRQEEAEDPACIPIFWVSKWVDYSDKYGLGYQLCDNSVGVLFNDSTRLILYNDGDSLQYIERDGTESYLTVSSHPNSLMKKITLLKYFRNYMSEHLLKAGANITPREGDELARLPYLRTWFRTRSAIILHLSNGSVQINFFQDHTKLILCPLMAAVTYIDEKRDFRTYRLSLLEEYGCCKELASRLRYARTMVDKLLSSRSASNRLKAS
T1 sequence (Q9UM73 19-1620 F1174L limits assumed): as the sequence (Q9UM73 19-1620 limits assumed) above, with F1156L counted along it

Broadly, the IC50 is the concentration that inhibits the measured activity by half. Higher therefore signals weaker potency. `CCOc1cc(C2CCN(C)CC2)ccc1Nc1ncc2c(n1)N(Cc1scnc1C)[C@H](CC)C(=O)N2C` displayed an IC50 in data set [1] of 370 nM. This molecule had a deltaTm in data set [2] of 4.6 K.
By Kd is commonly meant the constant that tells how readily two partners part at equilibrium. Higher therefore signals weaker binding. `CCOc1cc(C2CCN(C)CC2)ccc1Nc1ncc2c(n1)N(Cc1cccc(Cl)c1)[C@H](CC)C(=O)N2C`: the figures for the IC50 in [3] and in data set [1] were 540 nM and 210 nM, respectively. Also, binding in data set [4] was characterised by a dissociation constant (Kd) of 130 nM. In data set [2], this molecule came in with a deltaTm of 6.2 K.
The corresponding values for `CCOc1cc(C(=O)NC2CCN(C)CC2)ccc1Nc1ncc2c(n1)N(Cc1ccccc1)[C@H](CC)C(=O)N2C` are 84 nM, 440 nM, 69 nM and 4.1 K.
For `CCOc1cc(C2CCN(C)CC2)ccc1Nc1ncc2c(n1)N(Cc1cccc(OC)c1)[C@H](CC)C(=O)N2C`, in [1], the half-maximal inhibitory concentration (IC50) was 350 nM. In data set [2], this molecule returned a deltaTm of 5.1 K.
On to `CCOc1cc(C2CCN(C)CC2)ccc1Nc1ncc2c(n1)N(Cc1ccccc1)[C@H](CC)C(=O)N2C`, for which the IC50 in data set [3] was determined as 290 nM; in data set [5], 1640 nM; in [1], 85 nM; in data set [6], 540 nM. The same molecule yielded a Kd in data set [4] of 54 nM. The molecule further displayed a deltaTm in data set [2] of 4.7 K.
As usually defined, the inhibition is how much of the control response was suppressed. A higher inhibition goes with a response far below the control. `CC[C@@H]1C(=O)N(C)c2cnc(Nc3ccc(C(=O)NC4CCN(C)CC4)cc3OCC(C)C)nc2N1C1CCCC1` gave an IC50 in data set [1] of 1700 nM. In data set [4], this molecule had a dissociation constant Kd of 73 nM. This molecule showed an inhibition in data set [7] of 43%. The deltaTm in data set [2] was determined as 7.2 K.
What is called logD is lipophilicity at a set pH, counting ionised and neutral species. High values mean higher lipophilicity, low ones lower lipophilicity. A word on the logP: it is a log measure of how a compound divides between an organic and an aqueous phase. The low end stands for a more hydrophilic compound, the high end for a more lipophilic compound. Broadly, the solubility is the concentration that dissolves in the medium under given conditions. Take `CCOc1cc(C2CCN(C)CC2)ccc1Nc1ncc2c(n1)N(Cc1cc(C)cs1)[C@H](CC)C(=O)N2C`: the concentration for half-maximal inhibition (IC50) in data set [3] worked out at 125 nM; in data set [5], 470 nM; in [1] it was 17 nM; in data set [6], 260 nM; in [16], 1500 nM. Also, the Activity in data set [8] is 1%; in data set [13] it was 7.1%; in data set [15], 25%; on Insulin receptor [19], 25%. Further, the logD in [9] is reported as 4.2. The molecule also had a logP in [10] of 6.1. For the same molecule, the result in the data set on HeLa was Active. The equilibrium dissociation constant (Kd) is 190 nM on Insulin receptor [11]; 160 nM in data set [17]; 11 nM in [18]; 44 nM in data set [4]; 89 nM in [20]; 23 nM in [23]. In the data set listed under Homo sapiens [12], the Ratio IC50 is 7. For the same molecule, the Papp in data set [14] was 49 ×10⁻⁶ cm/s. This molecule also gave a solubility in data set [21] of 90 µM (≈ 48.1 µg/mL). For the same molecule, in the data set filed under Homo sapiens [22], the Ratio is more than 10. Moreover, in data set [2], the deltaTm worked out at 7.1 K.
`CCOc1cc(C2CCN(C)CC2)ccc1Nc1ncc2c(n1)N(Cc1ccccc1Br)[C@H](CC)C(=O)N2C` displayed an IC50 in [1] of 150 nM. The molecule also yielded a deltaTm in data set [2] of 2.9 K.
In the case of `CC[C@@H]1C(=O)N(C)c2cnc(Nc3ccc(C4CCN(C)CC4)cc3OC)nc2N1C1CCCC1`, the results for the half-maximal inhibitory concentration (IC50) in data set [3] and in data set [1] were 9.9 nM and 290 nM, respectively. This molecule also displayed a Kd in [4] of 80 nM. Further, the deltaTm in [2] is 5.4 K.
The matching figures for `CCOc1cc(C(=O)NC2CCN(C)CC2)ccc1Nc1ncc2c(n1)N(Cc1cccc(Br)c1)[C@H](CC)C(=O)N2C`: 110 nM, 490 nM, 73 nM and 6.7 K.
In data set [1], `CCOc1cc(C(=O)NC2CCN(C)CC2)ccc1Nc1ncc2c(n1)N(C1CCCC1)[C@@H](CC)C(=O)N2C` came in with a half-inhibitory concentration (IC50) of 3400 nM. This molecule gave an inhibition in data set [7] of 19%. In addition, the deltaTm in data set [2] is -0.2 K.
As for `CCOc1cc(C(=O)NC2CCN(C)CC2)ccc1Nc1ncc2c(n1)N(C1CCCC1)CC(=O)N2C`, the IC50 in data set [1] was determined as 520 nM. For the same molecule, the inhibition in data set [7] turned out to be 32%. In [2], the deltaTm came to 0.2 K.
Regarding `CCOc1cc(C(=O)NC2CCN(C)CC2)ccc1Nc1ncc2c(n1)N(C1CCCC1)[C@H](CC)C(=O)N2C`, the IC50 in [3] was found to be 12 nM; in data set [1] it was 380 nM. Moreover, binding in data set [4] was characterised by a dissociation constant (Kd) of 81 nM. This molecule also came in with a deltaTm in data set [2] of 6 K.
Take `CCOc1cc(C2CCN(C)CC2)ccc1Nc1ncc2c(n1)N(Cc1ccc(C)s1)[C@H](CC)C(=O)N2C`: the IC50 in [1] amounted to 220 nM. The molecule also had a deltaTm in data set [2] of 8.3 K.
On to `CCOc1cc(C2CCN(C)CC2)ccc1Nc1ncc2c(n1)N(Cc1sccc1C)[C@H](CC)C(=O)N2C`, for which the half-maximal inhibitory concentration (IC50) in data set [3] stood at 68 nM; in [5], 1020 nM; in data set [1] it was 63 nM; in data set [6], 310 nM. For the same molecule, in data set [4], binding was put at a Kd of 63 nM. Also, the deltaTm in data set [2] was 5.4 K.
On to `CCOc1cc(C2CCN(C)CC2)ccc1Nc1ncc2c(n1)N(Cc1cccc(C#N)c1)[C@H](CC)C(=O)N2C`, for which the IC50 was 1800 nM in [3] and 370 nM in data set [1]. For the same molecule, in data set [4], the Kd turned out to be 78 nM. The deltaTm in data set [2] stood at 4.8 K.
`CCOc1cc(C2CCN(C)CC2)ccc1Nc1ncc2c(n1)N(Cc1ccc(Br)cc1)[C@H](CC)C(=O)N2C`: the half-maximal inhibitory concentration (IC50) in data set [1] was 680 nM. Further, in [2], the deltaTm was 5.8 K.
Regarding `CCOc1cc(C2CCN(C)CC2)ccc1Nc1ncc2c(n1)N(Cc1cccc(Br)c1)[C@H](CC)C(=O)N2C`, the values for the IC50 in [3] and in [1] were 540 nM and 290 nM, respectively. The same molecule came in with a dissociation constant (Kd) in data set [4] of 120 nM. This molecule also returned a deltaTm in [2] of 5 K.
